Experimental data from ChEMBL document CHEMBL1152902, “Synthesis, antifungal activities and 3D-QSAR study of N-(5-substituted-1,3,4-thiadiazol-2-yl)cyclopropanecarboxamides” (2009).

Columns and labels:
Type in all cases: functional
Corynespora cassiicola = assay: Antifungal activity against Corynespora cassiicola at 500 ug/ml relative to control
Method in brief: (§1)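 Pot culture test run as in the cited reference, with series compounds screened against five fungi: S. sclerotiorum (Lib.) de Bary, R. solani, F. oxysporum, C. cassiicola and B. cinerea. Culture plates were held at (24 ±1) °C. Commercial fungicides (dimehachlon, jinggangmycin, thiophanate methyl, chlorothalonil, pyrimethanil) served as controls under the same conditions.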

Botrytis cinerea = assay: Antifungal activity against Botrytis cinerea at 500 ug/ml relative to control; method in brief: as §1
Sclerotinia sclerotiorum = assay: Antifungal activity against Sclerotinia sclerotiorum (Lib.) de Bary at 500 ug/ml relative to control; method in brief: as §1
Rhizoctonia solani = assay: Antifungal activity against Rhizoctonia solani at 500 ug/ml relative to control; method in brief: as §1
Fusarium oxysporum = assay: Antifungal activity against Fusarium oxysporum at 500 ug/ml relative to control; method in brief: as §1

CCc1nnc(NC(=O)C2CC2)s1
inhibition at 500 µg/mL (Corynespora cassiicola): 49.7% | inhibition at 500 µg/mL (Botrytis cinerea): 32.1% | inhibition at 500 µg/mL (Sclerotinia sclerotiorum): 51.7% | inhibition at 500 µg/mL (Rhizoctonia solani): 23% | inhibition at 500 µg/mL (Fusarium oxysporum): 10%

O=C(Nc1nnc(-c2ccccc2)s1)C1CC1
inhibition at 500 µg/mL (Corynespora cassiicola): 17.4% | inhibition at 500 µg/mL (Botrytis cinerea): 80.5% | inhibition at 500 µg/mL (Sclerotinia sclerotiorum): 24% | inhibition at 500 µg/mL (Rhizoctonia solani): 9% | inhibition at 500 µg/mL (Fusarium oxysporum): 16%

N#Cc1c(Cl)c(Cl)c(Cl)c(C#N)c1Cl [CHLOROTHALONIL]
inhibition at 500 µg/mL (Corynespora cassiicola): 86.4%

O=C(Nc1nnc(-c2ccc(Cl)cc2)s1)C1CC1
inhibition at 500 µg/mL (Corynespora cassiicola): 19.7% | inhibition at 500 µg/mL (Botrytis cinerea): 13.5% | inhibition at 500 µg/mL (Sclerotinia sclerotiorum): 23.9% | inhibition at 500 µg/mL (Rhizoctonia solani): 62% | inhibition at 500 µg/mL (Fusarium oxysporum): 28%

O=C(Nc1nnc(-c2ccccc2Cl)s1)C1CC1
inhibition at 500 µg/mL (Corynespora cassiicola): 21.4% | inhibition at 500 µg/mL (Botrytis cinerea): 35.1% | inhibition at 500 µg/mL (Sclerotinia sclerotiorum): 25.5% | inhibition at 500 µg/mL (Rhizoctonia solani): 44% | inhibition at 500 µg/mL (Fusarium oxysporum): 91%

O=C(Nc1nnc(-c2ccc([N+](=O)[O-])cc2)s1)C1CC1
inhibition at 500 µg/mL (Corynespora cassiicola): 18.6% | inhibition at 500 µg/mL (Botrytis cinerea): 30.3% | inhibition at 500 µg/mL (Sclerotinia sclerotiorum): 43.1% | inhibition at 500 µg/mL (Rhizoctonia solani): 16% | inhibition at 500 µg/mL (Fusarium oxysporum): 13%

Cc1cc(C)nc(Nc2ccccc2)n1 [PYRIMETHANIL]
inhibition at 500 µg/mL (Botrytis cinerea): 99.2%

CCCc1nnc(NC(=O)C2CC2)s1
inhibition at 500 µg/mL (Corynespora cassiicola): 46.6% | inhibition at 500 µg/mL (Botrytis cinerea): 57.9% | inhibition at 500 µg/mL (Sclerotinia sclerotiorum): 40% | inhibition at 500 µg/mL (Rhizoctonia solani): 35% | inhibition at 500 µg/mL (Fusarium oxysporum): 1%

Cc1nnc(NC(=O)C2CC2)s1
inhibition at 500 µg/mL (Corynespora cassiicola): 52.4% | inhibition at 500 µg/mL (Botrytis cinerea): 67.5% | inhibition at 500 µg/mL (Sclerotinia sclerotiorum): 23% | inhibition at 500 µg/mL (Rhizoctonia solani): 5% | inhibition at 500 µg/mL (Fusarium oxysporum): 84%

COc1ccc(-c2nnc(NC(=O)C3CC3)s2)cc1
inhibition at 500 µg/mL (Corynespora cassiicola): 33.3% | inhibition at 500 µg/mL (Botrytis cinerea): 79.4% | inhibition at 500 µg/mL (Sclerotinia sclerotiorum): 33% | inhibition at 500 µg/mL (Rhizoctonia solani): -9% | inhibition at 500 µg/mL (Fusarium oxysporum): 12%

O=C(Nc1nnc(C2CC2)s1)C1CC1
inhibition at 500 µg/mL (Corynespora cassiicola): 13.3% | inhibition at 500 µg/mL (Botrytis cinerea): 66.6% | inhibition at 500 µg/mL (Sclerotinia sclerotiorum): 26.7% | inhibition at 500 µg/mL (Rhizoctonia solani): 21% | inhibition at 500 µg/mL (Fusarium oxysporum): 37%

CCCCc1nnc(NC(=O)C2CC2)s1
inhibition at 500 µg/mL (Corynespora cassiicola): 21.9% | inhibition at 500 µg/mL (Botrytis cinerea): 26% | inhibition at 500 µg/mL (Sclerotinia sclerotiorum): 10.3% | inhibition at 500 µg/mL (Rhizoctonia solani): 44% | inhibition at 500 µg/mL (Fusarium oxysporum): 2%

CC(C)c1nnc(NC(=O)C2CC2)s1
inhibition at 500 µg/mL (Corynespora cassiicola): 29.3% | inhibition at 500 µg/mL (Botrytis cinerea): 42% | inhibition at 500 µg/mL (Sclerotinia sclerotiorum): 47.7% | inhibition at 500 µg/mL (Rhizoctonia solani): 11% | inhibition at 500 µg/mL (Fusarium oxysporum): 20%

O=C1CCC(=O)N1c1cc(Cl)cc(Cl)c1 [DIMETHACHLON]
inhibition at 500 µg/mL (Sclerotinia sclerotiorum): 96.7%

O=C(Nc1nnc(-c2ccccc2F)s1)C1CC1
inhibition at 500 µg/mL (Corynespora cassiicola): 68.3% | inhibition at 500 µg/mL (Botrytis cinerea): 67.5% | inhibition at 500 µg/mL (Sclerotinia sclerotiorum): 23% | inhibition at 500 µg/mL (Rhizoctonia solani): 5% | inhibition at 500 µg/mL (Fusarium oxysporum): 84%

Cc1ccccc1-c1nnc(NC(=O)C2CC2)s1
inhibition at 500 µg/mL (Corynespora cassiicola): 50.8% | inhibition at 500 µg/mL (Botrytis cinerea): 75.1% | inhibition at 500 µg/mL (Sclerotinia sclerotiorum): 37.5% | inhibition at 500 µg/mL (Rhizoctonia solani): 36% | inhibition at 500 µg/mL (Fusarium oxysporum): 21%

Cc1cccc(-c2nnc(NC(=O)C3CC3)s2)c1
inhibition at 500 µg/mL (Corynespora cassiicola): 8.38% | inhibition at 500 µg/mL (Botrytis cinerea): 90.7% | inhibition at 500 µg/mL (Sclerotinia sclerotiorum): 20% | inhibition at 500 µg/mL (Rhizoctonia solani): 39% | inhibition at 500 µg/mL (Fusarium oxysporum): 11%

COC(=O)NC(=S)Nc1ccccc1NC(=S)NC(=O)OC [THIOPHANATE METHYL]
inhibition at 500 µg/mL (Fusarium oxysporum): 97%

O=C(Nc1nncs1)C1CC1
inhibition at 500 µg/mL (Corynespora cassiicola): 22.5% | inhibition at 500 µg/mL (Botrytis cinerea): 83.7% | inhibition at 500 µg/mL (Sclerotinia sclerotiorum): 24% | inhibition at 500 µg/mL (Rhizoctonia solani): 37% | inhibition at 500 µg/mL (Fusarium oxysporum): 17%
